According to ChEMBL document CHEMBL4346662, “Synthesis of novel 7-azaindole derivatives containing pyridin-3-ylmethyl dithiocarbamate moiety as potent PKM2 activators and PKM2 nucleus translocation inhibitors” (Eur J Med Chem, 2019):
pIC50: −log10 of the molar value. Activity calls are given as the source filed them. The calls are words filed in the database; no cut-off is given here.

Assays:
Pyruvate kinase PKM [1] = biological target: T1, Pyruvate kinase PKM (Homo sapiens, UniProt P14618); test: Activation of human recombinant His-tagged PKM2 expressed in Escherichia coli using PEP as substrate measured at 30 sec between 3 and 6 mins in presence of […] by fluorescent pyruvate kinase-lactate dehydrogenase coupled assay
Summary of the method: (§1)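 Pyruvate kinase activity read by fluorescent pyruvate kinase–lactate dehydrogenase coupled assay; AC50 and maximal activation are means of at least two determinations.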
Target sequence in this assay (P14618 whole entry): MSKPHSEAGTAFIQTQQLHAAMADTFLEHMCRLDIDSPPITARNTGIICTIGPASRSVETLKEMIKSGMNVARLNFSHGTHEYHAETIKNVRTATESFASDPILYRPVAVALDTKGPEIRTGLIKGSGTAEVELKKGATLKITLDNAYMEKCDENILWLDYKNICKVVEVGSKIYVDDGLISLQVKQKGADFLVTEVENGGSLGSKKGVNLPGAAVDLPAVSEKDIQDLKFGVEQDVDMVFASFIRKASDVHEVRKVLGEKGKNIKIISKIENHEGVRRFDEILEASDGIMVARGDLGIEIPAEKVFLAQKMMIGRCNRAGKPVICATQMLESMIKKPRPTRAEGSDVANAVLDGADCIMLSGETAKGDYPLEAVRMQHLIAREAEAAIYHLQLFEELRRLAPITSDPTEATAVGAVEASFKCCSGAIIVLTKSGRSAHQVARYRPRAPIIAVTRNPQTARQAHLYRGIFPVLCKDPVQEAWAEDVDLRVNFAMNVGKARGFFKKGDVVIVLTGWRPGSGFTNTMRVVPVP

Pyruvate kinase PKM [2] = biological target: T1, Pyruvate kinase PKM; test: Activation of human recombinant His-tagged PKM2 expressed in Escherichia coli assessed as maximal activity using PEP as substrate measured at 30 sec between 3 and 6 mins in presence of […] by fluorescent pyruvate kinase-lactate dehydrogenase coupled assay relative to control; summary of the method: as §1
Target sequence in this assay (P14618 2-531 limits assumed): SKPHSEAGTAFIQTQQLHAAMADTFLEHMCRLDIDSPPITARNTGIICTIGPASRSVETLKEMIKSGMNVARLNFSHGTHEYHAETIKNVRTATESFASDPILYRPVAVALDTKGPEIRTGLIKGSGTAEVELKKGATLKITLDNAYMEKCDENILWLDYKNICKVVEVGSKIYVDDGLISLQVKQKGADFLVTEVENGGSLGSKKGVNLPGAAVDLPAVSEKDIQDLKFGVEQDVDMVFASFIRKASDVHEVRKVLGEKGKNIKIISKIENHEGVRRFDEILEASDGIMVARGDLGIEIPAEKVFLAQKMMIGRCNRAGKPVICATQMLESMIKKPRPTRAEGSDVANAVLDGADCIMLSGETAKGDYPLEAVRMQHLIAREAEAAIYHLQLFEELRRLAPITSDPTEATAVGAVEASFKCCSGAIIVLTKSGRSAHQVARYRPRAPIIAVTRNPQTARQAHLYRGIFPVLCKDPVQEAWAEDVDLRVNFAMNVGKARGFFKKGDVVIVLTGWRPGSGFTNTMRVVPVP

HCT-116 = test: Antiproliferative activity against human HCT116 cells assessed as reduction in cell growth incubated for 72 hrs by CellTiter-Glo assay; type: functional, cell-based; details: HCT-116, 72 h
Summary of the method: (§2)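 Cells (H1299 in RPMI 1640; HCT116 and A375 in DMEM; 10% FBS, 37 °C, 5% CO2) plated at 2000 per well, left 24 h, then exposed to ten concentrations or DMSO for 72 h. CellTiter-Glo added, 30 min at room temperature in dark, luminescence read. IC50 fitted from triplicate experiments.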

NCI-H1299 = test: Antiproliferative activity against human H1299 cells assessed as reduction in cell growth incubated for 72 hrs by CellTiter-Glo assay; type: functional, cell-based; details: NCI-H1299, 72 h; summary of the method: as §2
A-375 = test: Antiproliferative activity against human A375 cells assessed as reduction in cell growth incubated for 72 hrs by CellTiter-Glo assay; type: functional, cell-based; details: A-375, 72 h; summary of the method: as §2

| Compound | AC50 (Pyruvate kinase PKM [1]) | %max (Pyruvate kinase PKM [2]) | AC50 (Pyruvate kinase PKM [1]; read-out: AC50) | pIC50 (HCT-116) | pIC50 (NCI-H1299) | pIC50 (A-375) |
| --- | --- | --- | --- | --- | --- | --- |
| O=C(CCSC(=S)NCc1cccnc1)c1c[nH]c2nc(Cl)ccc12 | Not Active | inactive | – | – | – | – |
| Cc1ccc2c(C(=O)CCSC(=S)NCc3cccnc3)c[nH]c2n1 | Not Active | inactive | – | – | – | – |
| O=C(CCSC(=S)NCc1cccnc1)c1c[nH]c2ncc(Cl)cc12 | – | 71% | 0.18 µM | 5.21 | 5.05 | 5.47 |
| O=C(CCSC(=S)NCc1cccnc1)c1c[nH]c2nccc(-c3ccccc3)c12 | – | 28% | 2.17 µM | – | – | – |

Results, then the compound that gave them:

| AC50 (Pyruvate kinase PKM [1]) | %max (Pyruvate kinase PKM [2]) | AC50 (Pyruvate kinase PKM [1]; read-out: AC50) | pIC50 (HCT-116) | pIC50 (NCI-H1299) | pIC50 (A-375) | Compound |
| --- | --- | --- | --- | --- | --- | --- |
| – | 42% | 4.56 µM | 6.08 | 5.02 | 6.68 | O=C(CCSC(=S)NCc1cccnc1)c1cn(C2CC2)c2ncccc12 |
| Not Active | inactive | – | – | – | – | O=C(CCSC(=S)NCc1cccnc1)c1cn(-c2cccs2)c2ncccc12 |
| – | 23% | > 20 µM | – | – | – | O=C(CCSC(=S)NCc1cccnc1)c1cnn2ccccc12 |
| – | 93% | 3.93 µM | 5.45 | 5.38 | 5.87 | O=C(CCSC(=S)NCc1cccnc1)c1cn(C2CCC2)c2ncccc12 |
| – | 122% | 1.14 µM | 5.69 | 5.60 | 6.39 | O=C(CCSC(=S)NCc1cccnc1)c1c[nH]c2nccc(Cl)c12 |
